Converted amounts (≈) assume the structure as drawn. The source made the active and inactive calls. No cut-off for these calls is given here.
Tests used:
[1] = test system: Candida albicans; assay: Antifungal activity against Candida albicans ATCC MYA-2876 after 48 hrs by micro broth dilution method; type: functional; settings: ATCC MYA-2876, 48 h
Outline: (§1)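 Broth microdilution in RPMI-1640 (NaHCO3, MOPS, pH 7.0). Compounds are dissolved in DMSO and serially diluted 2-fold to eight concentrations, with stocks of […]. Fungal inocula are 2 × 10³ cfu/mL. Plates are incubated 48 h at 28 °C. The MIC is the lowest concentration with no turbidity, and the highest concentration tested is 100 μg/mL.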

[2] = test system: Candida parapsilosis; assay: Antifungal activity against Candida parapsilosis ATCC 22019 after 48 hrs by micro broth dilution method; type: functional; settings: Lodderomyces parapsilosis, ATCC 22019, 48 h; outline: as §1
[3] = test system: Aspergillus fumigatus; assay: Antifungal activity against Aspergillus fumigatus CCTCC AF 93048 after 48 hrs by micro broth dilution method; type: functional; settings: CCTCC AF 93048, 48 h; outline: as §1
[4] = test system: Candida albicans; assay: Antifungal activity against Candida albicans ATCC MYA-2876 at 100 ug/ml after 48 hrs by micro broth dilution method; type: functional, organism-based; outline: as §1
[5] = test system: Candida parapsilosis; assay: Antifungal activity against Candida parapsilosis ATCC 22019 at 100 ug/ml after 48 hrs by micro broth dilution method; type: functional, organism-based; outline: as §1
[6] = test system: Aspergillus fumigatus; assay: Antifungal activity against Aspergillus fumigatus CCTCC AF 93048 at 100 ug/ml after 48 hrs by micro broth dilution method; type: functional, organism-based; outline: as §1
[7] = test system: HEK-293T; assay: Cytotoxicity against HEK293T cells assessed as growth inhibition after 48 hrs by MTT assay; type: cell-based; settings: Homo sapiens
Outline: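 293T cells are grown in DMEM with 10% FBS, L-glutamine and penicillin/streptomycin at 37 °C in 5% CO₂. Cells are seeded at 7 × 10³ per well and exposed to six concentrations (0.33-100.0 μM) for 48 h. MTT is then added for 4 h, formazan is dissolved in DMSO and read at 570 nm. IC50 comes from non-linear regression, n = 3 independent experiments.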

[8] = Selectivity index, ratio of IC50 for HEK293T cells to MIC for Candida albicans ATCC MYA-2876; type: toxicity; settings: human, read-out: Selectivity Index
[9] = Selectivity index, ratio of IC50 for HEK293T cells to MIC for Candida parapsilosis ATCC 22019; type: toxicity; settings: human, read-out: Selectivity Index
[10] = Selectivity index, ratio of IC50 for HEK293T cells to MIC for Aspergillus fumigatus CCTCC AF 93048; type: toxicity; settings: human, read-out: Selectivity Index

MIC [1] [µg/mL]	MIC [2] [µg/mL]	MIC [3] [µg/mL]	Compound	Activity [4]	Activity [5]	Activity [6]	IC50 [7] [µg/mL]	selectivity ratio [8]	selectivity ratio [9]	selectivity ratio [10]
> 100	> 100	> 100	C[C@@H]1C[C@H](C)C[C@H](C)[C@@H](O)CC(=O)O[C@H]([C@@H]2CCC[C@H]2C(=O)O)C/C=C/C=C(/C(N)=O)[C@H](O)[C@@H](C)C1	inactive	inactive	inactive	–	–	–	–
100 (≈ 166 µM)	100 (≈ 166 µM)	50 (≈ 83.2 µM)	C[C@@H]1C[C@H](C)C[C@H](C)[C@@H](O)CC(=O)O[C@H]([C@@H]2CCC[C@H]2C(=O)OCCN2CCCCC2)C/C=C/C=C(/C#N)[C@H](O)[C@@H](C)C1	–	–	–	27.6 (≈ 46 µM)	0.28	0.28	0.55
–	–	12.5 (≈ 17.8 µM)	C[C@@H]1C[C@H](C)C[C@H](C)[C@@H](O)CC(=O)O[C@H]([C@@H]2CCC[C@H]2C(=O)OCCN2CCN(CCC3OCCO3)CC2)C/C=C/C=C(/C#N)[C@H](O)[C@@H](C)C1	inactive	inactive	–	> 70.1	< 0.7	< 0.7	> 5.61
–	–	25 (≈ 35.8 µM)	C[C@@H]1C[C@H](C)C[C@H](C)[C@@H](O)CC(=O)O[C@H]([C@@H]2CCC[C@H]2C(=O)OCCN2CCN(CC3CCCCC3)CC2)C/C=C/C=C(/C#N)[C@H](O)[C@@H](C)C1	inactive	inactive	–	23 (≈ 33 µM)	< 0.23	< 0.23	0.92
–	–	25 (≈ 42.8 µM)	C[C@@H]1C[C@H](C)C[C@H](C)[C@@H](O)CC(=O)O[C@H]([C@@H]2CCC[C@H]2C(=O)OCCn2ccnc2)C/C=C/C=C(/C#N)[C@H](O)[C@@H](C)C1	–	–	–	18.1 (≈ 31 µM)	< 0.18	< 0.18	0.72
–	–	12.5 (≈ 19.5 µM)	C=CCN1CCN(CCOC(=O)[C@@H]2CCC[C@H]2[C@@H]2C/C=C/C=C(/C#N)[C@H](O)[C@@H](C)C[C@H](C)C[C@H](C)C[C@H](C)[C@@H](O)CC(=O)O2)CC1	inactive	inactive	–	22 (≈ 34.3 µM)	< 0.22	< 0.22	1.76
100 (≈ 178 µM)	100 (≈ 178 µM)	–	C[C@@H]1C[C@H](C)C[C@H](C)[C@@H](O)CC(=O)O[C@H]([C@@H]2CCC[C@H]2C(=O)OCCN(C)C)C/C=C/C=C(/C#N)[C@H](O)[C@@H](C)C1	–	–	inactive	39.2 (≈ 70 µM)	0.39	0.39	< 0.39
100 (≈ 162 µM)	25 (≈ 40.6 µM)	50 (≈ 81.2 µM)	C[C@@H]1C[C@H](C)C[C@H](C)[C@@H](O)CC(=O)O[C@H]([C@@H]2CCC[C@H]2C(=O)OCCN2CCN(C)CC2)C/C=C/C=C(/C#N)[C@H](O)[C@@H](C)C1	–	–	–	58.5 (≈ 94.9 µM)	0.58	2.34	1.17
–	–	50 (≈ 76.2 µM)	C[C@@H]1C[C@H](C)C[C@H](C)[C@@H](O)CC(=O)O[C@H]([C@@H]2CCC[C@H]2C(=O)OCCN2CCN(CC3CC3)CC2)C/C=C/C=C(/C#N)[C@H](O)[C@@H](C)C1	inactive	inactive	–	17 (≈ 26 µM)	< 0.17	< 0.17	0.34
100 (≈ 166 µM)	100 (≈ 166 µM)	–	C[C@@H]1C[C@H](C)C[C@H](C)[C@@H](O)CC(=O)O[C@H]([C@@H]2CCC[C@H]2C(=O)OCCN2CCOCC2)C/C=C/C=C(/C#N)[C@H](O)[C@@H](C)C1	–	–	inactive	28 (≈ 46.5 µM)	0.28	0.28	< 0.28
–	–	–	CCCCCN(CCCC)C(=O)[C@@H]1CCC[C@H]1[C@@H]1C/C=C/C=C(/C#N)[C@H](O)[C@@H](C)C[C@H](C)C[C@H](C)C[C@H](C)[C@@H](O)CC(=O)O1	inactive	inactive	inactive	–	–	–	–
50 (≈ 85.2 µM)	12.5 (≈ 21.3 µM)	50 (≈ 85.2 µM)	C[C@@H]1C[C@H](C)C[C@H](C)[C@@H](O)CC(=O)O[C@H]([C@@H]2CCC[C@H]2C(=O)OCCN2CCCC2)C/C=C/C=C(/C#N)[C@H](O)[C@@H](C)C1	–	–	–	35.2 (≈ 60 µM)	0.71	2.81	0.71
–	–	–	C[C@@H]1C[C@H](C)C[C@H](C)[C@@H](O)CC(=O)O[C@H]([C@@H]2CCC[C@H]2C(=O)OCCN2CCN(C(=O)OC(C)(C)C)CC2)C/C=C/C=C(/C#N)[C@H](O)[C@@H](C)C1	inactive	inactive	inactive	–	–	–	–

Compound	MIC [1] [µg/mL]	MIC [2] [µg/mL]	MIC [3] [µg/mL]	Activity [4]	Activity [5]	Activity [6]	IC50 [7] [µg/mL]	selectivity ratio [8]	selectivity ratio [9]	selectivity ratio [10]
C[C@@H]1C[C@H](C)C[C@H](C)[C@@H](O)CC(=O)O[C@H]([C@@H]2CCC[C@H]2C(=O)O)C/C=C/C=C(/C#N)[C@H](O)[C@@H](C)C1 [BORRELIDIN]	–	50 (≈ 102 µM)	–	inactive	–	inactive	14 (≈ 28.5 µM)	< 0.14	0.28	< 0.14
C[C@@H]1[C@H](O)[C@@H](C)/C=C/C=C/C=C/C=C/C=C/C=C/C=C/[C@H](O[C@@H]2O[C@H](C)[C@@H](O)[C@H](N)[C@@H]2O)C[C@@H]2O[C@](O)(C[C@@H](O)C[C@@H](O)[C@H](O)CC[C@@H](O)C[C@@H](O)CC(=O)O[C@H]1C)C[C@H](O)[C@H]2C(=O)O [AMPHOTERICIN B]	2 (≈ 2.16 µM)	1 (≈ 1.08 µM)	2 (≈ 2.16 µM)	–	–	–	–	–	–	–

Source: ChEMBL document CHEMBL4382218, “Design, synthesis and antifungal evaluation of borrelidin derivatives” (Bioorg Med Chem, 2018)
